Experimental data from ChEMBL document CHEMBL1127454, “Differential inhibition of aminopeptidase A and aminopeptidase N by new beta-amino thiols” (J Med Chem, 1994).

Each molecule was assayed against T1, Aminopeptidase N (Sus scrofa, UniProt P15145) (assay: Inhibitory potency was measured on aminopeptidase N (APN)).
T1 sequence (P15145 whole entry): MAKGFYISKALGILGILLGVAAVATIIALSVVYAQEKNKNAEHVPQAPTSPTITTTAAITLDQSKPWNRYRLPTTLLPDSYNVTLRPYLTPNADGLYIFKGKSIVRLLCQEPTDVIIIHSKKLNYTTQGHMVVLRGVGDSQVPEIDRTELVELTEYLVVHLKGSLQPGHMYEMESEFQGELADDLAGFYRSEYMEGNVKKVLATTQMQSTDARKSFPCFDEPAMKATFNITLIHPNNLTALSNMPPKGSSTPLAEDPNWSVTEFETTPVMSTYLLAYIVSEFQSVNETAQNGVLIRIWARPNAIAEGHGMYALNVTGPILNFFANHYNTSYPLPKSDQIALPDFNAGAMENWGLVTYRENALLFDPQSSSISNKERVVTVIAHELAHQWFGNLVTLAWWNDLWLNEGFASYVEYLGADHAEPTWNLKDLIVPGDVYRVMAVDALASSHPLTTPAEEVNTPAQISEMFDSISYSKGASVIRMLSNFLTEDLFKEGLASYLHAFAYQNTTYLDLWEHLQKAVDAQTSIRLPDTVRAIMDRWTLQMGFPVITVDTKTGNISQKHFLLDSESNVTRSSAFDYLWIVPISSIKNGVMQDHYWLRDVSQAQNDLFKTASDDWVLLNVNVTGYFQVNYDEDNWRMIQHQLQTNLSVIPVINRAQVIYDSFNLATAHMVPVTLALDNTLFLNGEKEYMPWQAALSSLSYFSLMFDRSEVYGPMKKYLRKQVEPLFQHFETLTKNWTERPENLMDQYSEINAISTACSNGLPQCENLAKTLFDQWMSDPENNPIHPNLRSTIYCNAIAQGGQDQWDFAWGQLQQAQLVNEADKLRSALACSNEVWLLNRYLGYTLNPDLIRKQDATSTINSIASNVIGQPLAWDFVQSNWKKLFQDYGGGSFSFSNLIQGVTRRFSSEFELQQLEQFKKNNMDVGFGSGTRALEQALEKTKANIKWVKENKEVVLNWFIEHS
Method in brief: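 APN preincubated 15 min at 25 °C with varied inhibitor levels in 50 mM Tris-HCl pH 7.4. […] Reaction run 15 min, stopped with HCl. Released [3H]Tyr separated on polystyrene beads and counted by liquid scintillation. Thiols dissolved with DTT (100 equiv). Ki derived from IC50 via Cheng-Prusoff, competitive inhibition assumed. Three experiments, triplicate.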
Molecule `NC(CS)CCCCC(=O)O` (centres undefined) has a Ki of 0.28 µM. Work on `N[C@H](CS)CCS(=O)(=O)O` yielded a Ki of 25 µM. `N[C@H](CS)CCCC(=O)O` was tested, and the Ki was 0.33 µM. In the case of `N[C@H](CS)CCCS`, the Ki is reported as 0.032 µM. `N[C@@H](CS)CCCC(=O)O` was tested, and the Ki was 15.5 µM. `NC(CS)CCC(C(=O)O)C(=O)O` (centres undefined) gave a Ki of 0.6 µM. `NC(CS)CCCP(=O)(O)O` (centres undefined) showed a Ki of 3.7 µM. In the case of `NC(CS)CC(C(=O)O)C(=O)O` (centres undefined), the Ki is reported as 4.5 µM. For `CC(C[C@H](N)CS)C(=O)O` (some centres undefined), the Ki was 4 µM. Molecule `CC(CC(N)CS)C(=O)O` (centres undefined) has a Ki of 2.8 µM. `N[C@H](CS)CCCC(=O)NO` gave a Ki of 0.037 µM. For `N[C@H](CS)CCCS(=O)(=O)O`, the Ki was 1.9 µM. `NC(CS)CCP(=O)(O)O` (centres undefined) showed a Ki of 12 µM.

What follows are molecules tested against Glutamyl aminopeptidase (Oryctolagus cuniculus) (assay: Inhibition of aminopeptidase A (APA)).
With `N[C@H](CS)CCC(=O)O` the Ki was 0.14 µM.
